Results: ChEMBL document CHEMBL1914423, “New imidazo[2,1-b]thiazole derivatives: synthesis, in vitro anticancer evaluation, and in silico studies” (Eur J Med Chem, 2011)

What was measured:
[1] = test system: LOX IMVI; assay: Antiproliferative activity against human LOXIMVI cells after 48 hrs by MTT assay; type: functional, cell-based
[2] = test system: Malme-3M; assay: Antiproliferative activity against human MALME-3M cells after 48 hrs by MTT assay; type: functional, cell-based
[3] = test system: MDA-MB-435; assay: Antiproliferative activity against human MDA-MB-435 cells after 48 hrs by MTT assay; type: functional, cell-based; conditions: MDA-MB-435, 48 h
[4] = test system: SK-MEL-28; assay: Antiproliferative activity against human SK-MEL-28 cells after 48 hrs by MTT assay; type: functional, cell-based; conditions: SK-MEL-28, 48 h
[5] = test system: CCRF-CEM; assay: Anticancer activity against human CCRF-CEM cells after 48 hrs by SRB assay; type: functional
Outline: (§1)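 NCI five-dose screen. Cells in RPMI 1640 with 5% FBS and 2 mM L-glutamine, seeded at 5000–40,000 cells/well according to doubling time, then pre-incubated 24 h at 37 °C in 5% CO2. Drugs dissolved in DMSO, five concentrations by 10-fold or 1/2-log dilution. Cells fixed with TCA, SRB-stained, A515 read. IC50 solved from [(Ti−Tz)/(C−Tz)]×100 = 50.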

[6] = test system: K562; assay: Anticancer activity against human K562 cells after 48 hrs by SRB assay; type: functional; conditions: K562, 48 h; outline: as §1
[7] = test system: MOLT-4; assay: Anticancer activity against human MOLT4 cells after 48 hrs by SRB assay; type: functional; conditions: MOLT-4, 48 h
[8] = test system: A549; assay: Anticancer activity against human A549 cells after 48 hrs by SRB assay; type: functional; conditions: A549, 48 h; outline: as §1
[9] = test system: HOP-92; assay: Anticancer activity against human HOP92 cells after 48 hrs by SRB assay; type: functional; conditions: HOP-92, 48 h; outline: as §1
[10] = test system: HCC 2998; assay: Anticancer activity against human HCC2998 cells after 48 hrs by SRB assay; type: functional; conditions: HCC 2998, 48 h; outline: as §1
[11] = test system: HCT-116; assay: Anticancer activity against human HCT116 cells after 48 hrs by SRB assay; type: functional; conditions: HCT-116, 48 h; outline: as §1
[12] = test system: HCT-15; assay: Anticancer activity against human HCT15 cells after 48 hrs by SRB assay; type: functional; conditions: HCT-15, 48 h; outline: as §1
[13] = test system: KM12; assay: Anticancer activity against human KM12 cells after 48 hrs by SRB assay; type: functional; conditions: KM12, 48 h; outline: as §1
[14] = test system: SW-620; assay: Anticancer activity against human SW620 cells after 48 hrs by SRB assay; type: functional; conditions: SW-620, 48 h
Outline: (§2)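 NCI-60 five-dose mode: cells in RPMI 1640 with 5% FBS and 2 mM glutamine, plated at 5000–40,000 cells/well, and preincubated 24 h, with time-zero plates TCA-fixed. Drug given at five concentrations (10-fold or ½-log serial dilutions). Cold TCA fixation 60 min at 4 °C, SRB stain, Tris solubilization, A515. IC50 taken where [(Ti−Tz)/(C−Tz)]×100 = 50.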

[15] = test system: SF-539; assay: Anticancer activity against human SF539 cells after 48 hrs by SRB assay; type: functional; conditions: SF-539, 48 h
[16] = test system: SNB-19; assay: Anticancer activity against human SNB19 cells after 48 hrs by SRB assay; type: functional; conditions: SNB-19, 48 h
[17] = test system: SNB-75; assay: Anticancer activity against human SNB75 cells after 48 hrs by SRB assay; type: functional; conditions: SNB-75, 48 h
[18] = test system: U-251; assay: Anticancer activity against human U251 cells after 48 hrs by SRB assay; type: functional; conditions: U-251, 48 h; outline: as §2
[19] = test system: LOX IMVI; assay: Anticancer activity against human LOXIMVI cells after 48 hrs by SRB assay; type: functional; outline: as §1
[20] = test system: MDA-MB-435; assay: Anticancer activity against human MDA-MB-435 cells after 48 hrs by SRB assay; type: functional; conditions: MDA-MB-435, 48 h; outline: as §1
[21] = test system: SK-MEL-2; assay: Anticancer activity against human SK-MEL-2 cells after 48 hrs by SRB assay; type: functional; conditions: SK-MEL-2, 48 h
[22] = test system: SK-MEL-5; assay: Anticancer activity against human SK-MEL-5 cells after 48 hrs by SRB assay; type: functional; conditions: SK-MEL-5, 48 h
[23] = test system: UACC-257; assay: Anticancer activity against human UACC257 cells after 48 hrs by SRB assay; type: functional; conditions: UACC-257, 48 h; outline: as §2
[24] = test system: UACC-62; assay: Anticancer activity against human UACC62 cells after 48 hrs by SRB assay; type: functional; conditions: UACC-62, 48 h; outline: as §2
[25] = test system: OVCAR-3; assay: Anticancer activity against human OVCAR3 cells after 48 hrs by SRB assay; type: functional; conditions: OVCAR-3, 48 h
[26] = test system: NCI/ADR-RES; assay: Anticancer activity against human NCI/ADR-RES cells after 48 hrs by SRB assay; type: functional
[27] = test system: A498; assay: Anticancer activity against human A498 cells after 48 hrs by SRB assay; type: functional; conditions: A498, 48 h; outline: as §1
[28] = test system: ACHN; assay: Anticancer activity against human ACHN cells after 48 hrs by SRB assay; type: functional; outline: as §1
[29] = test system: MDA-MB-231; assay: Anticancer activity against human MDA-MB-231 cells after 48 hrs by SRB assay; type: functional; conditions: MDA-MB-231, 48 h; outline: as §1
[30] = read-out: LC50 (the source's name)

**Q.** For O=C(NCCNc1nccc(-c2c(-c3cccc(O)c3)nc3sccn23)n1)c1ccccc1O, which IC50 [1] is on record?
**A.** 2.65 µM

**Q.** What about the IC50 [2] of the same compound?
**A.** 0.152 µM

**Q.** And the IC50 [3]?
**A.** 0.433 µM

**Q.** What about the IC50 [4] of the same compound?
**A.** 0.683 µM

**Q.** And the GI50 [5]?
**A.** 3.43 µM

**Q.** What about the TGI [5] of the same compound?
**A.** > 100 µM

**Q.** And the CC50 [5, 30]?
**A.** > 100 µM

**Q.** And the GI50 [6]?
**A.** 6.06 µM

**Q.** And the TGI [6]?
**A.** > 100 µM

**Q.** What about the CC50 [6, 30] of the same compound?
**A.** > 100 µM

**Q.** What about the GI50 [7] of the same compound?
**A.** 2.97 µM

**Q.** And the TGI [7]?
**A.** 21.7 µM

**Q.** What about the CC50 [7, 30] of the same compound?
**A.** > 100 µM

**Q.** What about the GI50 [8] of the same compound?
**A.** 11 µM

**Q.** And the LC50 (concentration giving 50% net tumour cell kill) [8]?
**A.** > 100 µM

**Q.** And the TGI [8]?
**A.** 49 µM

**Q.** What about the GI50 [9] of the same compound?
**A.** 9.74 µM

**Q.** What about the TGI [9] of the same compound?
**A.** 34.7 µM

**Q.** What about the CC50 [9, 30] of the same compound?
**A.** > 100 µM

**Q.** What about the GI50 [10] of the same compound?
**A.** 3.55 µM

**Q.** What about the TGI [10] of the same compound?
**A.** 16.5 µM

**Q.** And the CC50 [10, 30]?
**A.** > 100 µM

**Q.** And the GI50 [11]?
**A.** 5.13 µM

**Q.** And the TGI [11]?
**A.** > 100 µM

**Q.** And the CC50 [11, 30]?
**A.** > 100 µM

**Q.** What about the GI50 [12] of the same compound?
**A.** 3.83 µM

**Q.** And the TGI [12]?
**A.** 24.5 µM

**Q.** And the CC50 [12, 30]?
**A.** > 100 µM

**Q.** What about the GI50 [13] of the same compound?
**A.** 6.38 µM

**Q.** What about the TGI [13] of the same compound?
**A.** 27.3 µM

**Q.** What about the CC50 [13, 30] of the same compound?
**A.** > 100 µM

**Q.** And the GI50 [14]?
**A.** 5.43 µM

**Q.** What about the TGI [14] of the same compound?
**A.** 49.5 µM

**Q.** And the CC50 [14, 30]?
**A.** > 100 µM

**Q.** And the GI50 [15]?
**A.** 11.9 µM

**Q.** And the TGI [15]?
**A.** > 100 µM

**Q.** What about the CC50 [15, 30] of the same compound?
**A.** > 100 µM

**Q.** What about the GI50 [16] of the same compound?
**A.** 5.02 µM

**Q.** What about the TGI [16] of the same compound?
**A.** > 100 µM

**Q.** And the CC50 [16, 30]?
**A.** > 100 µM

**Q.** And the GI50 [17]?
**A.** 2.65 µM

**Q.** And the TGI [17]?
**A.** 20.5 µM

**Q.** What about the CC50 [17, 30] of the same compound?
**A.** > 100 µM

**Q.** And the GI50 [18]?
**A.** 0.152 µM

**Q.** And the TGI [18]?
**A.** 18.7 µM

**Q.** What about the CC50 [18, 30] of the same compound?
**A.** 64.6 µM

**Q.** What about the GI50 [19] of the same compound?
**A.** 0.335 µM

**Q.** And the TGI [19]?
**A.** 16.4 µM

**Q.** What about the CC50 [19, 30] of the same compound?
**A.** 75.1 µM

**Q.** What about the GI50 [20] of the same compound?
**A.** 1.22 µM

**Q.** And the TGI [20]?
**A.** 3.54 µM

**Q.** And the CC50 [20, 30]?
**A.** 10.6 µM

**Q.** What about the GI50 [21] of the same compound?
**A.** 0.651 µM

**Q.** And the TGI [21]?
**A.** 15.9 µM

**Q.** And the CC50 [21, 30]?
**A.** > 100 µM

**Q.** And the GI50 [22]?
**A.** 4.57 µM

**Q.** And the TGI [22]?
**A.** 53.3 µM

**Q.** And the CC50 [22, 30]?
**A.** > 100 µM

**Q.** And the GI50 [23]?
**A.** 6.41 µM

**Q.** What about the TGI [23] of the same compound?
**A.** 73.6 µM

**Q.** What about the CC50 [23, 30] of the same compound?
**A.** > 100 µM

**Q.** And the GI50 [24]?
**A.** 8.32 µM

**Q.** What about the TGI [24] of the same compound?
**A.** 96.9 µM

**Q.** And the CC50 [24, 30]?
**A.** > 100 µM

**Q.** What about the GI50 [25] of the same compound?
**A.** 3.35 µM

**Q.** And the TGI [25]?
**A.** 30.3 µM

**Q.** And the CC50 [25, 30]?
**A.** > 100 µM

**Q.** And the GI50 [26]?
**A.** 5.05 µM

**Q.** What about the TGI [26] of the same compound?
**A.** 68.5 µM

**Q.** What about the CC50 [26, 30] of the same compound?
**A.** > 100 µM

**Q.** What about the GI50 [27] of the same compound?
**A.** 14.5 µM

**Q.** And the TGI [27]?
**A.** 33.7 µM

**Q.** And the CC50 [27, 30]?
**A.** 78.1 µM

**Q.** And the GI50 [28]?
**A.** 3.89 µM

**Q.** What about the TGI [28] of the same compound?
**A.** > 100 µM

**Q.** What about the CC50 [28, 30] of the same compound?
**A.** > 100 µM

**Q.** And the GI50 [29]?
**A.** 2.63 µM

**Q.** And the TGI [29]?
**A.** 62.3 µM

**Q.** And the CC50 [29, 30]?
**A.** > 100 µM
